Test results: ChEMBL document CHEMBL1137969, “Subtype-selective nicotinic receptor antagonists: potential as tobacco use cessation agents” (Bioorg Med Chem Lett, 2004); call rule not given here

How the values were obtained:
[1] = target: T1, Neuronal acetylcholine receptor; alpha4/beta2 (Rattus norvegicus, UniProt P09483+P12390); test: Inhibition of [3H]nicotine binding to Nicotinic acetylcholine receptor alpha4-beta2 in rat brain membranes; assay type: cell membranes
How it was run: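 Rat whole-brain membranes (cortex and cerebellum removed), washed by repeated centrifugation and stored at −70 °C. Incubated with 3 nM [³H]nicotine and a range of analogue concentrations in pH 7.5 HEPES-based buffer with Tris, 60 min at room temperature. Nonspecific binding defined with nicotine. Filtration on PEI-soaked GF/B filters, scintillation counting. Ki is the mean of four independent experiments with standard error.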

[2] = target: Neuronal acetylcholine receptor subunit alpha-7 (Rattus norvegicus, UniProt Q05941); test: Inhibition of [3H]-MLA binding to Nicotinic acetylcholine receptor alpha-7 in rat brain membranes; NA= Not active; assay type: cell membranes
How it was run: (§1)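 Rat whole brain minus cortex and cerebellum, homogenized in HEPES buffer (pH 7.5), washed by repeated 25,000g spins with one 37 °C 10-min incubation, stored at −70 °C. Membranes ([…]) incubated 60 min at room temperature with 3 nM radioligand plus analogue ([…]) in HEPES assay buffer with 50 mM Tris. Nonspecific binding defined with […] MLA, respectively. PEI-soaked GF/B filtration. Four independent experiments.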

Rattus norvegicus [3] = organism: Rattus norvegicus; test: Inhibitory activity against nAChR mediated nicotine-evoked [3H]DA overflow using rat striatal slices; Not determined; assay type: functional, organism-based
How it was run: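 Rat striatal slices (4–6 mg) preincubated 60 min in oxygenated Krebs' buffer, pH 7.4, at 34 °C, […] [³H]DA (final) over the last 30 min. Slices then superfused at 1 mL/min, 34 °C, with nomifensine and pargyline present. Fractional release normalized to slice total tritium. Intrinsic and inhibitory activity measured on slices from the same rat. Means of 3–6 experiments.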

[4] = target: T1, Neuronal acetylcholine receptor; alpha4/beta2; test: Inhibition of [3H]nicotine binding to Nicotinic acetylcholine receptor alpha4-beta2 in rat brain membranes; NA= Not active; assay type: cell membranes; how it was run: as §1
Rattus norvegicus [5] = organism: Rattus norvegicus; test: Inhibitory activity against nAChR mediated nicotine-evoked [3H]DA overflow using rat striatal slices; assay type: functional, organism-based
How it was run: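 Rat striatal slices preincubated in oxygenated Krebs' buffer (pH 7.4) at 34 °C, loaded with [³H]DA during the last 30 min of the 60-min incubation. Slices then superfused at 34 °C with buffer containing nomifensine and pargyline. Nicotine-evoked overflow was normalized to slice tritium content, using a repeated-measures design.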

Chain of Neuronal acetylcholine receptor subunit alpha-7 (Q05941 whole entry): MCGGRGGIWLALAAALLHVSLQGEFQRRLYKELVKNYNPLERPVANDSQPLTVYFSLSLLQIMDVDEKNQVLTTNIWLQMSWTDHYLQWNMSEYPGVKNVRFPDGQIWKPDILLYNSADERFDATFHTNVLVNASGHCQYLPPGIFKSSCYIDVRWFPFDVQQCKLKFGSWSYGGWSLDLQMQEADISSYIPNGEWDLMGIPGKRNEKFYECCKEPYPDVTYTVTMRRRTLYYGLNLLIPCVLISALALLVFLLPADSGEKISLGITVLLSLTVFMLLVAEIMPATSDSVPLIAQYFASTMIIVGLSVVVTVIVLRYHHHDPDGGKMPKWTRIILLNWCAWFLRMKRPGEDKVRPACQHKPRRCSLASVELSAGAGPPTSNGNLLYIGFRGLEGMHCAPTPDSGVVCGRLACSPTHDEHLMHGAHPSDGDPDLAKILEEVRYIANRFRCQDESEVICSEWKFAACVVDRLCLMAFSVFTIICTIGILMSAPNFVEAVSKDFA
T1 sequence (P09483 whole entry): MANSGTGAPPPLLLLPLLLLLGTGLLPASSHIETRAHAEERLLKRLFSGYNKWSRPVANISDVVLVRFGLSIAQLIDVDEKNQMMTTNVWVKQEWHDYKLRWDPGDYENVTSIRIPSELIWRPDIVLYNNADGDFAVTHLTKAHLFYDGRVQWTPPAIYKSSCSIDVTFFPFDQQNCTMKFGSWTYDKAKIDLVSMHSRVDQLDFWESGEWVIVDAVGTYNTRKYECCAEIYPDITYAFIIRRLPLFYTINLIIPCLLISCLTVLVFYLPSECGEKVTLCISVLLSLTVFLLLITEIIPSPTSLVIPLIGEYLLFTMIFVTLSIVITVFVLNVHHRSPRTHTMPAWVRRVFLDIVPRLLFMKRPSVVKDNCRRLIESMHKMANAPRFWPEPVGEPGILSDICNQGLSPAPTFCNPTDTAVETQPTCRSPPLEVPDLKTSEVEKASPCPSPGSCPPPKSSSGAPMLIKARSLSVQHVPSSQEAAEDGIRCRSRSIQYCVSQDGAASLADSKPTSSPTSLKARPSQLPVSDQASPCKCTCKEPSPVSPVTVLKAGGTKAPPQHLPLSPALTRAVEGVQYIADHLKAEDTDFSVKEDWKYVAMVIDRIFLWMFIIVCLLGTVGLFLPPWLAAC
T1 sequence (P12390 whole entry): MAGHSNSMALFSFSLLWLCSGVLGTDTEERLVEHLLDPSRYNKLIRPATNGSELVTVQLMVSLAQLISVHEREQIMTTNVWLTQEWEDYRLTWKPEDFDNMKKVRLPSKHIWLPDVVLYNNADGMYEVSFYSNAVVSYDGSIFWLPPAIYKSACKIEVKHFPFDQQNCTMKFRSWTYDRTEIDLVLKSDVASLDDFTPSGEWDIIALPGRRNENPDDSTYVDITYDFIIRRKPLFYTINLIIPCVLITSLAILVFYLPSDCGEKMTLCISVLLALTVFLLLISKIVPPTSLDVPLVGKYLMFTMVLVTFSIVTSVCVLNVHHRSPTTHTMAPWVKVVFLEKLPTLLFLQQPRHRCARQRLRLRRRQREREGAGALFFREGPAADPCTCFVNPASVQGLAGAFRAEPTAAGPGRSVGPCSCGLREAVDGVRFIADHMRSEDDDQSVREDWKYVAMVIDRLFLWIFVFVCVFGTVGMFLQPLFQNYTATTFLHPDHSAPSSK

Row | SMILES | Ki [1] [nM] | Ki [2] | IC50 (Rattus norvegicus [3]) [nM] | Ki [4] | IC50 (Rattus norvegicus [5]) [nM]
1 | CCCCCCCCC[n+]1cccc(C)c1.[I-] | 62000 | Not Active | – | – | –
2 | Cc1ccc[n+](CCCCCCCC[n+]2cccc(C)c2)c1.[I-].[I-] | – | Not Active | 10 | Not Active | –
3 | CCCCCCCCCC[n+]1cccc(C)c1.[I-] | 26000 | Not Active | – | – | 300
4 | Cc1ccc[n+](CCCCCCCCCCCC[n+]2cccc(C)c2)c1.[Br-].[Br-] | – | Not Active | – | – | 5
5 | Cc1ccc[n+](CCCCCC[n+]2cccc(C)c2)c1.[I-].[I-] | – | Not Active | – | Not Active | 1660
6 | CCCCCCCC[n+]1cccc(C)c1.[I-] | – | Not Active | – | Not Active | 1000
7 | CCCCCCCCCCC[n+]1cccc(C)c1.[I-] | – | Not Active | – | Not Active | –
8 | CCCCCCCCCCCC[n+]1cccc(C)c1.[I-] | – | Not Active | – | Not Active | 30
9 | Cc1ccc[n+](CCCCCCCCCC[n+]2cccc(C)c2)c1.[I-].[I-] | – | Not Active | – | Not Active | 30
10 | Cc1ccc[n+](CCCCCCCCC[n+]2cccc(C)c2)c1.[Br-].[Br-] | – | Not Active | – | – | –
11 | Cc1ccc[n+](CCCCCCCCCCC[n+]2cccc(C)c2)c1.[Br-].[Br-] | – | Not Active | – | – | 610
